{"source": "ChEMBL document CHEMBL5034016", "about": "(J Med Chem, 2021)", "key": {"[1]": {"experiment": "Inhibition of mouse mAb clone 9305 binding to HIV1 gp120 expressed in human MT4 cells by flow cytometry analysis", "format": "cell-based, Human immunodeficiency virus 1"}, "[2]": {"experiment": "Inhibition of human mAb clone 2G12 binding to HIV1 gp120 expressed in human MT4 cells by flow cytometry analysis", "format": "cell-based, Human immunodeficiency virus 1"}, "[3]": {"system": "Human immunodeficiency virus 1", "experiment": "Inhibition of HIV-1 gp120 interaction with human CD4 assessed as inhibition of viral entry at 156 to […] by SPR analysis", "conditions": "dose lower […], dose upper […]"}, "[4]": {"experiment": "Inhibition of human mAb clone 447-52D binding to HIV1 gp120 expressed in human MT4 cells by flow cytometry analysis", "format": "cell-based, Human immunodeficiency virus 1"}, "[5]": {"experiment": "Inhibition of mouse mAb clone 9284 binding to HIV1 gp120 expressed in human MT4 cells by flow cytometry analysis", "format": "cell-based, Human immunodeficiency virus 1"}, "[6]": {"experiment": "Selectivity index, ratio of CC50 for human RD cells to EC50 for antiviral activity against Enterovirus A71 infected in human RD cells", "format": "toxicity, cell-based", "conditions": "read-out: Ratio CC50/EC50"}, "[7]": {"system": "Human immunodeficiency virus 1", "experiment": "Anti-HIV activity against HIV-1 NL4.3 infected in human MT4 cells assessed as reduction in virus-indued cytopathic effect preincubated with cells for 30 mins followed by viral infection and measured after 5 days by MTS assay", "format": "functional, organism-based", "conditions": "Human immunodeficiency virus 1, NL4.3, MT4", "method_in_brief": "(§1)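 MT-4 cells (1×10^6 cells/mL) were preincubated with compound for 30 min at 37 °C, then infected with cell-line-adapted NL4.3 or ROD dosed by TCID50 of the stock. After 5 days, CPE was scored microscopically and EC50 calculated from MTS/PES reduction (A490). Mean ± SD of at least three independent experiments.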"}, "[8]": {"experiment": "Cytotoxicity against human RD cells assessed as reduction in cell viability measured after 3 days by MTS/PMS assay", "format": "cell-based", "conditions": "time 3 day", "method_in_brief": "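Uninfected RD cells were treated with serial compound dilutions in the same 3-day setup as the antiviral assay. […] Multiple dose–response curves (>2) from >1 independent experiments.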"}, "[9]": {"system": "Human immunodeficiency virus 2", "experiment": "Anti-HIV activity against HIV-2 ROD infected in human MT4 cells assessed as reduction in virus-indued cytopathic effect preincubated with cells for 30 mins followed by viral infection and measured after 5 days by MTS assay", "format": "functional, organism-based", "conditions": "Human immunodeficiency virus 2, ROD", "method_in_brief": "as §1"}, "[10]": {"experiment": "Cytotoxicity against human MT4 cells assessed as reduction in cell viability measured after 5 days by MTS/PES assay", "format": "cell-based", "conditions": "time 5 day", "method_in_brief": "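Uninfected MT-4 cells were exposed to compound for 5 days. Viability was read by MTS/PES (A490, formazan proportional to living cells). […] Mean ± SD of at least three independent experiments.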"}, "Enterovirus A71": {"system": "Enterovirus A71", "experiment": "Antiviral activity against Enterovirus A71 BrCr infected in human RD cells assessed as reduction in virus-induced cytopathic effect incubated for 3 days by MTS/PMS assay", "format": "functional, organism-based", "conditions": "Enterovirus A, 72 h"}, "rhinovirus B14": {"system": "rhinovirus B14", "experiment": "Antiviral activity against Human rhinovirus 14 infected in HeLa cells assessed as reduction in virus induced cytopathic effect", "format": "functional, organism-based", "conditions": "Rhinovirus B"}, "[11]": {"system": "Human immunodeficiency virus 1", "experiment": "Inhibition of HIV-1 gp120 interaction with human CD4 assessed as fold change in inhibition of viral entry at 10 to 40 nM by SPR analysis relative to AL-471", "conditions": "dose 10-40 nM", "method_in_brief": "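His-CD4 at 2 μg/mL captured on a NiCl2-activated chip channel, with a reference channel alongside. 25 nM gp120 premixed with compound, 10 000 to 10 nM in fourfold steps, injected 2 min over both channels. Surface regenerated with 350 mM EDTA. Binding % from maximum response at injection end versus gp120 alone. Triplicate experiments.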"}, "rhinovirus A2": {"system": "rhinovirus A2", "experiment": "Antiviral activity against Human rhinovirus 2 infected in HeLa cells assessed as reduction in virus induced cytopathic effect", "format": "functional, organism-based", "conditions": "Rhinovirus A"}, "[12]": {"system": "Human immunodeficiency virus 1", "experiment": "Potency index, ratio of AL-471 EC50 to test compound EC50 for anti-HIV activity against HIV-1 NL4.3 infected in human MT4 cells assessed as reduction in virus-indued cytopathic effect preincubated with cells for 30 mins followed by viral infection and measured after 5 days by MTS assay", "format": "functional", "conditions": "time 120.5 hrs"}, "[13]": {"system": "Human immunodeficiency virus 1", "experiment": "Potency index, ratio of AL-471 Kd to test compound Kd for binding affinity to CM5 sensor chip immobilized recombinant HIV-1 gp120 at 12.5 to 0.1 uM measured for 4 mins by SPR analysis", "conditions": "dose 12.5-0.1 µM"}, "[14]": {"system": "Human immunodeficiency virus 1", "experiment": "Binding affinity to CM5 sensor chip immobilized recombinant HIV-1 gp120 assessed as association constant at 12.5 to 0.1 uM by SPR analysis", "conditions": "dose 12.5-0.1 µM"}, "[15]": {"system": "Human immunodeficiency virus 1", "experiment": "Inhibition of HIV-1 gp120 interaction with human CD4 assessed as inhibition of viral entry at 10 to 40 nM by SPR analysis relative to control", "conditions": "dose 10-40 nM", "method_in_brief": "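His-CD4 (2 μg/mL) was captured on a Ni-chelated chip (0.5 mM NiCl2 activation). 25 nM gp120 premixed with compound (10 000 to 10 nM, fourfold steps) was injected for 2 min over reference and analysis channels. Binding % used the maximum response at end of injection relative to 25 nM gp120 alone. Regeneration was with 350 mM EDTA. Run in triplicate.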"}, "[16]": {"system": "Human immunodeficiency virus 1", "experiment": "Anti-HIV activity against HIV-1 Ba-L infected in PHA-stimulated PBMC expressing CCR5 assessed as inhibition of virus-indued cytopathogenic effect measured after 10 days by ELISA", "format": "functional, organism-based", "conditions": "Human immunodeficiency virus 1, Ba-L, 240 h"}, "[17]": {"system": "Human immunodeficiency virus 1", "experiment": "Anti-HIV activity against HIV-1 NL4.3 infected in PHA-stimulated human PBMC expressing CXCR-4 assessed as inhibition of virus-indued cytopathogenic effect measured after 10 days by ELISA", "format": "functional, organism-based", "conditions": "Human immunodeficiency virus 1, NL4.3, PBMC, 240 h"}}, "data": [{"smiles": "O=C(CCOCC(COCCC(=O)NC(Cc1c(-c2cc(C(=O)O)cc(C(=O)O)c2)[nH]c2ccccc12)C(=O)O)(COCCC(=O)NC(Cc1c(-c2cc(C(=O)O)cc(C(=O)O)c2)[nH]c2ccccc12)C(=O)O)COCCC(=O)NC(Cc1c(-c2cc(C(=O)O)cc(C(=O)O)c2)[nH]c2ccccc12)C(=O)O)NC(Cc1c(-c2cc(C(=O)O)cc(C(=O)O)c2)[nH]c2ccccc12)C(=O)O", "note": "(stereo unspecified)", "values": [{"measurement": "IC50", "setting": "[1]", "value": "> 100", "unit": "µM"}, {"measurement": "IC50", "setting": "[2]", "value": "> 100", "unit": "µM"}, {"measurement": "inhibition", "setting": "[3]", "value": 50, "unit": "%"}, {"measurement": "IC50", "setting": "[4]", "value": "> 100", "unit": "µM"}, {"measurement": "IC50", "setting": "[5]", "value": "> 100", "unit": "µM"}]}, {"smiles": "O=C(CCOCC(COCCC(=O)NC(Cc1c[nH]c2c(-c3ccc(C(=O)O)cc3)cccc12)C(=O)O)(COCCC(=O)NC(Cc1c[nH]c2c(-c3ccc(C(=O)O)cc3)cccc12)C(=O)O)COCCC(=O)NC(Cc1c[nH]c2c(-c3ccc(C(=O)O)cc3)cccc12)C(=O)O)NC(Cc1c[nH]c2c(-c3ccc(C(=O)O)cc3)cccc12)C(=O)O", "note": "(stereo unspecified)", "values": [{"measurement": "selectivity ratio", "setting": "[6]", "value": 60}]}, {"smiles": "O=C(CCC(CCC(=O)NC(Cc1c[nH]c2c(-c3ccc(C(=O)O)cc3)cccc12)C(=O)O)(CCC(=O)NC(Cc1c[nH]c2c(-c3ccc(C(=O)O)cc3)cccc12)C(=O)O)[N+](=O)[O-])NC(Cc1c[nH]c2c(-c3ccc(C(=O)O)cc3)cccc12)C(=O)O", "note": "(stereo unspecified)", "values": [{"measurement": "EC50", "setting": "[7]", "value": 12, "unit": "µM"}, {"measurement": "CC50 at 72 h", "setting": "[8]", "value": "> 61", "unit": "µM"}, {"measurement": "EC50", "setting": "[9]", "value": 49.7, "unit": "µM"}, {"measurement": "selectivity ratio", "setting": "[6]", "value": 1}, {"measurement": "CC50 at 120 h", "setting": "[10]", "value": "> 100", "unit": "µM"}, {"measurement": "EC50", "setting": "Enterovirus A71", "value": 61.6, "unit": "µM"}]}, {"smiles": "O=C(CCC(CCC(=O)NC(Cc1c(-c2cc(C(=O)O)cc(C(=O)O)c2)[nH]c2c(-c3cc(C(=O)O)cc(C(=O)O)c3)cccc12)C(=O)O)(CCC(=O)NC(Cc1c(-c2cc(C(=O)O)cc(C(=O)O)c2)[nH]c2c(-c3cc(C(=O)O)cc(C(=O)O)c3)cccc12)C(=O)O)[N+](=O)[O-])NC(Cc1c(-c2cc(C(=O)O)cc(C(=O)O)c2)[nH]c2c(-c3cc(C(=O)O)cc(C(=O)O)c3)cccc12)C(=O)O", "note": "(stereo unspecified)", "values": [{"measurement": "EC50", "setting": "[7]", "value": 0.04, "unit": "µM"}, {"measurement": "CC50 at 72 h", "setting": "[8]", "value": "> 100", "unit": "µM"}, {"measurement": "EC50", "setting": "[9]", "value": 0.07, "unit": "µM"}, {"measurement": "selectivity ratio", "setting": "[6]", "value": 526}, {"measurement": "CC50 at 120 h", "setting": "[10]", "value": "> 100", "unit": "µM"}, {"measurement": "EC50", "setting": "Enterovirus A71", "value": 0.2, "unit": "µM"}]}, {"smiles": "O=C(CCOCC(COCCC(=O)NC(Cc1c[nH]c2c(-c3cccc(C(=O)O)c3)cccc12)C(=O)O)(COCCC(=O)NC(Cc1c[nH]c2c(-c3cccc(C(=O)O)c3)cccc12)C(=O)O)COCCC(=O)NC(Cc1c[nH]c2c(-c3cccc(C(=O)O)c3)cccc12)C(=O)O)NC(Cc1c[nH]c2c(-c3cccc(C(=O)O)c3)cccc12)C(=O)O", "note": "(stereo unspecified)", "values": [{"measurement": "selectivity ratio", "setting": "[6]", "value": 20}]}, {"smiles": "O=C(CCOCC(COCCC(=O)NC(Cc1c(-c2cc(C(=O)O)cc(C(=O)O)c2)[nH]c2c(-c3cc(C(=O)O)cc(C(=O)O)c3)cccc12)C(=O)O)(COCCC(=O)NC(Cc1c(-c2cc(C(=O)O)cc(C(=O)O)c2)[nH]c2c(-c3cc(C(=O)O)cc(C(=O)O)c3)cccc12)C(=O)O)COCCC(=O)NC(Cc1c(-c2cc(C(=O)O)cc(C(=O)O)c2)[nH]c2c(-c3cc(C(=O)O)cc(C(=O)O)c3)cccc12)C(=O)O)NC(Cc1c(-c2cc(C(=O)O)cc(C(=O)O)c2)[nH]c2c(-c3cc(C(=O)O)cc(C(=O)O)c3)cccc12)C(=O)O", "note": "(stereo unspecified)", "values": [{"measurement": "IC50", "setting": "[1]", "value": "> 100", "unit": "µM"}, {"measurement": "IC50", "setting": "[2]", "value": "> 100", "unit": "µM"}, {"measurement": "EC50", "setting": "rhinovirus B14", "value": "> 50", "unit": "µM"}, {"measurement": "fold change (FC)", "setting": "[11]", "value": 16}, {"measurement": "selectivity ratio", "setting": "[6]", "value": 2500}, {"measurement": "EC50", "setting": "rhinovirus A2", "value": "> 50", "unit": "µM"}, {"measurement": "Ratio EC50", "setting": "[12]", "value": 3.5}, {"measurement": "Ratio", "setting": "[13]", "value": 6}, {"measurement": "ka", "setting": "[14]", "value": "3.34 10^3/M/s"}, {"measurement": "inhibition", "setting": "[15]", "value": 50, "unit": "%"}]}, {"smiles": "Cc1nnc(C(C)C)n1[C@H]1C[C@H]2CC[C@@H](C1)N2CC[C@H](NC(=O)C1CCC(F)(F)CC1)c1ccccc1", "note": "[MARAVIROC]", "values": [{"measurement": "EC50", "setting": "[16]", "value": 0.00448, "unit": "µM"}, {"measurement": "EC50", "setting": "[17]", "value": "> 1", "unit": "µM"}]}]}
